Reference: ChEMBL document CHEMBL3758135 (J Nat Prod, 2015)

What was measured:
Histone deacetylase = experiment: Inhibition of HDAC in human HeLa cell nuclear extract using BML-KI104 Fluor de Lys as substrate by fluorescence-based assay
Prostaglandin E synthase = target: T1, Prostaglandin E synthase (Homo sapiens, UniProt O14684); experiment: Inhibition of mPGES-1 in human IL-1beta-stimulated A549 cell microsomes assessed as reduction of PGE2 formation from PGH2 preincubated for 15 mins by HPLC analysis; type: cell-based
T1 sequence (O14684 whole entry): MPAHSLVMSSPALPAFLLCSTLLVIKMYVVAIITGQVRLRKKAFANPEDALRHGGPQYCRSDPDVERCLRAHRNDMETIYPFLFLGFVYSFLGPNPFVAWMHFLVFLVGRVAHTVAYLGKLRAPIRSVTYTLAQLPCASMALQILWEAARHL
In short: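 A549 cells stimulated with 2 ng/mL IL-1β for 72 h at 37 °C, 5% CO2, then sonicated and homogenized. Microsomal pellet collected at 174000g, 1 h, 4 °C. Membranes diluted in 0.1 M K3PO4, pH 7.4, with 2.5 mM glutathione. Compound or vehicle added for 15 min at 4 °C. Reaction started with 20 μM PGH2, stopped after 1 min with FeCl2/citric acid containing 11β-PGE2 internal standard. PGE2 measured by SPE-HPLC.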

Row | IC50 (Histone deacetylase) [µM] | IC50 (Prostaglandin E synthase) [nM] | Compound
1 | 5620 | 930 | COc1cc(/C=C/C(=O)CC(=O)/C=C/c2ccc(OCC=C(C)C)c(OC)c2)ccc1O
2 | 347 | 2000 | COc1cc(/C=C/C(=O)CC(=O)/C=C/c2ccc(OCC=C(C)C)c(OC)c2)ccc1OCC=C(C)C
3 | 188 | 2000 | COc1cc(/C=C/C(=O)CC(=O)/C=C/c2ccc(OC/C=C(\C)CCC=C(C)C)c(OC)c2)ccc1OC/C=C(\C)CCC=C(C)C
4 | – | 2000 | COc1cc(/C=C/C(=O)C(CC=C(C)C)(CC=C(C)C)C(=O)/C=C/c2ccc(OCC=C(C)C)c(OC)c2)ccc1OCC=C(C)C
5 | – | 2000 | COc1cc(/C=C/C(=O)C(CC=C(C)C)C(=O)/C=C/c2ccc(OCC=C(C)C)c(OC)c2)ccc1OCC=C(C)C
6 | 217 | 2000 | COc1cc(/C=C/C(=O)C(C/C=C(\C)CCC=C(C)C)C(=O)/C=C/c2ccc(OC/C=C(\C)CCC=C(C)C)c(OC)c2)ccc1OC/C=C(\C)CCC=C(C)C
7 | 495 | 1020 | COc1cc(/C=C/C(=O)CC(=O)/C=C/c2ccc(OC/C=C(\C)CCC=C(C)C)c(OC)c2)ccc1O
8 | 84.2 | 2000 | COc1cc(/C=C/C(=O)CC(=O)/C=C/c2ccc(OC/C=C(\C)CC/C=C(\C)CCC=C(C)C)c(OC)c2)ccc1O
9 | 786 | 2000 | COc1cc(/C=C/C(=O)C(C/C=C(\C)CCC=C(C)C)(C/C=C(\C)CCC=C(C)C)C(=O)/C=C/c2ccc(OC/C=C(\C)CCC=C(C)C)c(OC)c2)ccc1OC/C=C(\C)CCC=C(C)C
10 | 122 | 2000 | COc1cc(/C=C/C(=O)CC(=O)/C=C/c2ccc(OC/C=C(\C)CC/C=C(\C)CCC=C(C)C)c(OC)c2)ccc1OC/C=C(\C)CC/C=C(\C)CCC=C(C)C
11 | – | 220 | COc1cc(/C=C/C(=O)CC(=O)/C=C/c2ccc(O)c(OC)c2)ccc1O [CURCUMIN]
